The target in data set [1] is T1, Protein mono-ADP-ribosyltransferase PARP10 (Homo sapiens, UniProt Q53GL7).
T1 sequence (Q53GL7 whole entry): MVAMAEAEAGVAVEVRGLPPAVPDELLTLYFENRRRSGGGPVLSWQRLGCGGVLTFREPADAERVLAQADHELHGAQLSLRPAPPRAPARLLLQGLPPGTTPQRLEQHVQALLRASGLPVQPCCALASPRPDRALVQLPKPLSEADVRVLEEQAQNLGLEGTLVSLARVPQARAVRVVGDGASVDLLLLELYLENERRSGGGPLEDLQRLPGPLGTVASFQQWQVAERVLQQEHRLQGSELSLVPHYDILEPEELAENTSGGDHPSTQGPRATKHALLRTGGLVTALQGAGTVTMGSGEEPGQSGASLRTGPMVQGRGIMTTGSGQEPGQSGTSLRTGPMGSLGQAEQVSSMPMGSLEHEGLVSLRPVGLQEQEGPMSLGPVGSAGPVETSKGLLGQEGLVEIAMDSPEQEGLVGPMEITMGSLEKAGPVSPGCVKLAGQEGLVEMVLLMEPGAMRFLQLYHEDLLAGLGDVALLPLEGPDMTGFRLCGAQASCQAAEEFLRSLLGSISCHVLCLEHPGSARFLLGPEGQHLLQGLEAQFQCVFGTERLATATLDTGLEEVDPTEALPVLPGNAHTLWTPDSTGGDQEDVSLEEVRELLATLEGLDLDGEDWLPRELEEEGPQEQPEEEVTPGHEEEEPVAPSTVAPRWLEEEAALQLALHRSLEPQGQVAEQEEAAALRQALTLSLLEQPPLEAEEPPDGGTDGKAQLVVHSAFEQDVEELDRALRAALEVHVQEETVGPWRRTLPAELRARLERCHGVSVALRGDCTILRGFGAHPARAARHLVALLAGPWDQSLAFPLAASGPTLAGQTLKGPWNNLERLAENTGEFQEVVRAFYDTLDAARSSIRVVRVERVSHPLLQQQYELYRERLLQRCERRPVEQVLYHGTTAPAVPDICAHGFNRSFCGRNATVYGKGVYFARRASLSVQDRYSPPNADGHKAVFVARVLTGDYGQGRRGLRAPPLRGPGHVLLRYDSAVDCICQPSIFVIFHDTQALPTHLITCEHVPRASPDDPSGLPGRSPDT
The data set can be described thus: Inhibition of human PARP10 catalytic domain assessed as reduction in MARylation of His6-tagged SRPK2 substrate after 60 mins in presence of NAD+ by chemifluorescence assay.

Data set [2] can be described thus: Inhibition of GFP-tagged human PARP6 short isoform expressed in HEK293T cells assessed as reduction in auto-MARylation after 60 mins in presence of 6-a-NAD+ by chemiluminescent immunoprecipitation assay. It counts as cell-based.
Data set [3] deals with T2, Protein mono-ADP-ribosyltransferase PARP10 (Homo sapiens) (UniProt Q53GL7).
T2 sequence (whole entry): T1 sequence (Q53GL7 whole entry)
The data set can be described thus: Inhibition of human PARP10 catalytic domain assessed as reduction in auto-MARylation at 30 uM after 60 mins in presence of 6-a-NAD+ by chemiluminescent immunoprecipitation assay relative to control.

For data set [4], the species on record is Homo sapiens. The data set can be described thus: Selectivity ratio of IC50 for full length human PARP3 to IC50 for human PARP10 catalytic domain. A digest of the protocol:
(§1)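 Selectivity ratio is the IC50 for the given PARP divided by the IC50 for PARP10 catalytic domain. IC50s came from the 6-a-NAD+ SRPK2 plate assay or, for cell-expressed PARPs, the immunoprecipitation auto-MARylation assay.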

For data set [5], the target named is Protein mono-ADP-ribosyltransferase PARP4 (Homo sapiens, UniProt Q9UKK3). The data set can be described thus: Inhibition of human PARP4 BRCT-catalytic domain (1 to 572 residues) assessed as reduction in MARylation of SRPK2 substrate after 60 mins in presence of 6-a-NAD+ by chemifluorescence assay. The essentials: (§2)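 Recombinant enzyme was tested in a 96-well plate assay that monitors MARylation of the substrate SRPK2 with the clickable 6-a-NAD+.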

The species entered for data set [6] is Homo sapiens. The data set can be described thus: Selectivity ratio of IC50 for human PARP15 catalytic domain to IC50 for human PARP10 catalytic domain. The essentials: as §1
The species named for data set [7] is Homo sapiens. In words: Selectivity ratio of IC50 for human PARP7 to IC50 for human PARP10 catalytic domain. The essentials: as §1
Data set [8] is filed under the species Homo sapiens. In words: Selectivity ratio of IC50 for full length human PARP1 to IC50 for human PARP10 catalytic domain. The essentials:
as §1

The species entered for data set [9] is Homo sapiens. The data set can be described thus: Selectivity ratio of IC50 for GFP-tagged human PARP6 long isoform expressed in HEK293T cells to IC50 for human PARP10 catalytic domain. It counts as cell-based. The essentials:
as §1

Data set [10] is described as follows: Inhibition of GFP-tagged human PARP6 long isoform expressed in HEK293T cells assessed as reduction in auto-MARylation after 60 mins in presence of 6-a-NAD+ by chemiluminescent immunoprecipitation assay. It counts as cell-based.
For data set [11], the target named is T3, Protein mono-ADP-ribosyltransferase PARP16 (Homo sapiens, UniProt Q8N5Y8).
T3 sequence (Q8N5Y8 whole entry): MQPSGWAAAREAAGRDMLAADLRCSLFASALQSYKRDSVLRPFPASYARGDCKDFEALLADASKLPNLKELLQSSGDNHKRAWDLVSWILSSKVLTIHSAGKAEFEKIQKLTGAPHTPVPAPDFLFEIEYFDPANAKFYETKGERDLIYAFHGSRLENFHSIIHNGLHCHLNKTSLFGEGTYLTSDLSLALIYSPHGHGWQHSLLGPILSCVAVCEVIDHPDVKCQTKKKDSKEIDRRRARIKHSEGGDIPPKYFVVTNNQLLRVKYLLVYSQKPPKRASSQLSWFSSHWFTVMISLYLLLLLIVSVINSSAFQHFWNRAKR
The data set can be described thus: Inhibition of human transmembrane domain deficient His-SUMO-tagged PARP16 expressed in Escherichia coli BL21 assessed as reduction in MARylation of His6-tagged SRPK2 substrate after 60 mins in presence of 6-a-NAD+ by chemifluorescence assay. A digest of the protocol:
as §2

Data set [12] is filed under the species Homo sapiens. The data set can be described thus: Selectivity ratio of IC50 for GFP-tagged human PARP8 expressed in HEK293T cells to IC50 for human PARP10 catalytic domain. It counts as cell-based. A digest of the protocol: as §1
The species entered for data set [13] is Homo sapiens. In words: Selectivity ratio of IC50 for human PARP14 catalytic-WWE domain (1459 to 1801 residues) expressed in Escherichia coli BL21 to IC50 for human PARP10 catalytic domain. The essentials: as §1
Data set [14] is filed under the species Homo sapiens. In words: Selectivity ratio of IC50 for GFP-tagged human PARP6 short isoform expressed in HEK293T cells to IC50 for human PARP10 catalytic domain. It counts as cell-based. A digest of the protocol:
as §1

In data set [15] the target is T2, Protein mono-ADP-ribosyltransferase PARP10 (Homo sapiens). In words: Inhibition of GFP-tagged human PARP10 expressed in HEK293T cells assessed as reduction in auto-MARylation after 3 hrs by Western blot analysis. It is filed as cell-based. The essentials:
(§3)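 HEK293T cells transfected with GFP-PARP10 and treated with compound at 1−100 μM for 3 h. A Western blot using an ADP-ribose binding reagent detected PARP10 auto-MARylation and PARP10-mediated MARylation of high molecular weight targets.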

The species named for data set [16] is Homo sapiens. In words: Selectivity ratio of IC50 for human transmembrane domain deficient His-SUMO-tagged PARP16 expressed in Escherichia coli BL21 to IC50 for human PARP10 catalytic domain. The essentials: as §1
Data set [17] has as its target T4, Protein mono-ADP-ribosyltransferase TIPARP (Homo sapiens, UniProt Q7Z3E1).
T4 sequence (Q7Z3E1 whole entry): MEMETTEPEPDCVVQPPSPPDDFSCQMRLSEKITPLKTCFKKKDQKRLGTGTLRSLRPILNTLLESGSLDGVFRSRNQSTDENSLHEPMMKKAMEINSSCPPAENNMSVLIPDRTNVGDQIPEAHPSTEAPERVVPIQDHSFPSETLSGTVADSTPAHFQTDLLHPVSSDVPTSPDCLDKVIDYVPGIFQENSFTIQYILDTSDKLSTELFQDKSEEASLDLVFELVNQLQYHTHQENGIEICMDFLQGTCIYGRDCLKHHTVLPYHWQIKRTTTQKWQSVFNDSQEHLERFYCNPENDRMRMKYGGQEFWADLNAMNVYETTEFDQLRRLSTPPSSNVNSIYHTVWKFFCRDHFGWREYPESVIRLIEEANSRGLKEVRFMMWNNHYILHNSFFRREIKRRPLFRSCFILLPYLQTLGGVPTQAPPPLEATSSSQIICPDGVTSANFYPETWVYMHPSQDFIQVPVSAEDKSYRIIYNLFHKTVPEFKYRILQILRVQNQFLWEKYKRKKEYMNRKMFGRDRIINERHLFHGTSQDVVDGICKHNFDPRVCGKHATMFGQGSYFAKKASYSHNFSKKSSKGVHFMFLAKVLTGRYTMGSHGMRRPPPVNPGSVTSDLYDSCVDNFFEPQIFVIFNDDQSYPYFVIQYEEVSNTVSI
The data set can be described thus: Inhibition of human PARP7 assessed as reduction in MARylation of SRPK2 substrate after 60 mins in presence of 6-a-NAD+ by chemifluorescence assay. The essentials:
as §2

For data set [18], the species on record is Homo sapiens. In words: Selectivity ratio of IC50 for human PARP5B catalytic domain (1 to 572 residues) to IC50 for human PARP10 catalytic domain. A digest of the protocol: as §1
The species entered for data set [19] is Homo sapiens. The data set can be described thus: Selectivity ratio of IC50 for GFP-tagged human PARP12 expressed in HEK293T cells to IC50 for human PARP10 catalytic domain. It is filed as cell-based. The essentials:
as §1

The target in data set [20] is T2, Protein mono-ADP-ribosyltransferase PARP10 (Homo sapiens). In words: Inhibition of GFP-tagged human PARP10 expressed in HEK293T cells assessed as reduction in high molecular weight target protein MARylation after 3 hrs by Western blot analysis. It is filed as cell-based. A digest of the protocol:
as §3

The species entered for data set [21] is Homo sapiens. In words: Selectivity ratio of IC50 for full length human PARP2 to IC50 for human PARP10 catalytic domain. A digest of the protocol:
as §1

For data set [22], the species on record is Homo sapiens. The data set can be described thus: Selectivity ratio of IC50 for human PARP4 BRCT-catalytic domain (1 to 572 residues) to IC50 for human PARP10 catalytic domain. A digest of the protocol: as §1
Data set [23] can be described thus: Aqueous solubility of the compound. It is filed as physicochemical. The note with it: buffer.

Sequence of Protein mono-ADP-ribosyltransferase PARP4 (Q9UKK3 whole entry, the tested form may be a part): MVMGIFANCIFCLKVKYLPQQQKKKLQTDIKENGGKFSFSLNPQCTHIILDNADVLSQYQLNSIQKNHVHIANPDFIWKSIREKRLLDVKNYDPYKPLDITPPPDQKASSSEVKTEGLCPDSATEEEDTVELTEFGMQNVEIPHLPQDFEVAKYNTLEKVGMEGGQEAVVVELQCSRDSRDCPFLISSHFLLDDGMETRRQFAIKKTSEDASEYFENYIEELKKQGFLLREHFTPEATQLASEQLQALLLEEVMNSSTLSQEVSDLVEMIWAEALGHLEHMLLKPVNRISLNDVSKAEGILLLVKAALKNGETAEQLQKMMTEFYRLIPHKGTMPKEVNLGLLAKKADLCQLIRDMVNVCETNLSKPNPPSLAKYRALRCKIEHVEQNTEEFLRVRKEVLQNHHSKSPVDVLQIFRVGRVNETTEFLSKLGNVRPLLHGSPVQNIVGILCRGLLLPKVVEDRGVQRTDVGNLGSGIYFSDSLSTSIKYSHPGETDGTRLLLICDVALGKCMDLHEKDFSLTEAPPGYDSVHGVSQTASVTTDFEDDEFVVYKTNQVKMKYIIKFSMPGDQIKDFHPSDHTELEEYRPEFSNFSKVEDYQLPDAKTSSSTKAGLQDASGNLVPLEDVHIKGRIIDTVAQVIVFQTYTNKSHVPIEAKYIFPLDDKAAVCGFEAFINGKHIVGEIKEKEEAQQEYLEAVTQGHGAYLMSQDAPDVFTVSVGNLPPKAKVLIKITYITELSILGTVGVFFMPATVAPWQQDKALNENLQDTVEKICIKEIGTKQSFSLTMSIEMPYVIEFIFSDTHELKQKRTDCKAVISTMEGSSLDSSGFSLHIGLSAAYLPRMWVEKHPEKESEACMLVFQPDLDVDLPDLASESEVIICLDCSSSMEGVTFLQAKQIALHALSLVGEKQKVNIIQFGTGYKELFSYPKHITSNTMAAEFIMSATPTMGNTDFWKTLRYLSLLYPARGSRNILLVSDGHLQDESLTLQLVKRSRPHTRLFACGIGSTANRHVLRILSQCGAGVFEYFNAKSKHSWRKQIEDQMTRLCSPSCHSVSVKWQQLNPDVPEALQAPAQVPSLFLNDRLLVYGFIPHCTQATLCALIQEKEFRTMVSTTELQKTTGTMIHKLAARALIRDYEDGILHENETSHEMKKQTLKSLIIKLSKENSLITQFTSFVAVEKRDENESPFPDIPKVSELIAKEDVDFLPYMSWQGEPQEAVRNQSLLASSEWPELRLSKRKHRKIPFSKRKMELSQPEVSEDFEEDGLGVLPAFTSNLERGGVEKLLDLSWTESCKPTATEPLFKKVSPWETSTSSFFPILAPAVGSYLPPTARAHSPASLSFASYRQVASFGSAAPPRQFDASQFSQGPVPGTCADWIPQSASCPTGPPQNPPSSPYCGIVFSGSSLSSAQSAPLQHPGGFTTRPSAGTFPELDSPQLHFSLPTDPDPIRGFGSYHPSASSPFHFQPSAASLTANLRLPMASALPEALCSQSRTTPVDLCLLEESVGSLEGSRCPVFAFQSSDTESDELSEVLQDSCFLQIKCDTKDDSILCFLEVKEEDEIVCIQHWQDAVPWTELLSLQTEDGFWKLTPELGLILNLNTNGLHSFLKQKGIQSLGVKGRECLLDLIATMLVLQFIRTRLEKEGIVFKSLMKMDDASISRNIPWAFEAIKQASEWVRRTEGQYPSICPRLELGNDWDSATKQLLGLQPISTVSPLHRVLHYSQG

Usually IC50 stands for the concentration needed to halve the response being measured. For the compound `Cc1c(-c2cncc(C(F)(F)F)c2)ccc2c1CCNC2=O`, in data set [1], the IC50 was 2.7 µM.

As for `Cc1c(-c2cccnc2)ccc2c1CCNC2=O`, the IC50 in data set [1] amounted to 2.5 µM.

The term inhibition denotes the drop in the measured response relative to a control, in per cent. For `Cc1c(-c2ccnc(C(F)(F)F)c2)ccc2c1CCNC2=O`, the IC50 in data set [2] is above 30 µM; in data set [5] it was above 100 µM; in data set [10] it was above 30 µM; in data set [11], 6.7 µM; in data set [1], 1.8 µM; in data set [17] it was 19 µM. For the same compound, the inhibition was 80% in data set [3], “Dose-dependent effect” in data set [15] and “Dose-dependent effect” in [20]. In addition, the Ratio IC50 was above 37 in [4]; 23 in data set [6]; 7 in data set [7]; above 37 in [8]; above 10 in [9]; above 10 in [12]. Moreover, the Ratio IC50 was 22 in data set [13]; above 10 in [14]; 2.5 in data set [16]; above 37 in [18]; above 10 in [19]; above 37 in data set [21]. Also, in [22], the Ratio IC50 is above 37.

As to `Cc1c(-c2ccccc2)ccc2c1CCNC2=O`, the solubility result in data set [23] is “Insoluble”. Moreover, the IC50 in [1] worked out at 1.6 µM.

On to `CC(=O)c1cccc(-c2ccc3c(c2)CCNC3=O)c1`, for which, in data set [1], the IC50 is 1.6 µM.

In the case of `O=C1NCCc2cc(Cc3ccccc3)ccc21`, the IC50 in [1] is above 50 µM.

For the compound `O=C1NCCc2c1cccc2-c1ccccc1`, the IC50 in [1] was determined as 35 µM.

Turning to `O=C1NCCc2cc(Br)ccc21`, the IC50 in data set [1] is 17.1 µM.

As for `Cc1c(-c2ccc3[nH]ccc3c2)ccc2c1CCNC2=O`, the IC50 in data set [1] is 1.1 µM.

On to `Cc1ccc2c(c1)CCNC2=O`, for which the IC50 in [1] amounted to 33.1 µM.

In the case of `O=C1NCCc2cc(-c3cccc(F)c3)ccc21`, the IC50 in [1] was 1.4 µM.

Consider `Cc1c(-c2cncc(F)c2)ccc2c1CCNC2=O`, for which the IC50 in [1] is 2.2 µM.

`Cc1c(-c2cnc3[nH]ccc3c2)ccc2c1CCNC2=O`: in data set [1], the IC50 was 0.71 µM.
